Series [1] is described as follows: Genotoxicity in Salmonella typhimurium TA98 at 30 uM in presence of rat liver S9 fraction by Ames test. In kind it is toxicity, subcellular. Conditions: salmonella enterica subsp. enterica serovar typhimurium, s9, 30 µM. Summed up:
(§1)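 Microplate fluctuation Ames reverse-mutation test following kit instructions; TA98 detects frameshift and TA100 base-exchange mutations. Compound at 30 µM final with Aroclor-1254-induced rat liver S9 plus cofactors.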
A general note: In the Ames test, an excess of revertant colonies over the control signals mutagenicity.

Series [2] is described as follows: Genotoxicity in Salmonella typhimurium TA100 at 30 uM in presence of rat liver S9 fraction by Ames test. In kind it is toxicity, subcellular. The following applies: salmonella enterica subsp. enterica serovar typhimurium, s9, 30 µM. The procedure, abridged: as §1
Series [3] can be described thus: Selectivity index, ratio of IC50 for human HepG2 cells to MIC>99 for antimycobacterial activity against Mycobacterium kansasii CNCTC My 235/80 after 7 days. Conditions: read-out: Selectivity Index. The series is classed as toxicity.
The nature of series [4]: Selectivity index, ratio of IC50 for human A431 cells to MIC>99 for antimycobacterial activity against XDR Mycobacterium tuberculosis Praha 131 after 14 days. In kind it is toxicity. Conditions: read-out: Selectivity Index.
The nature of series [5]: Selectivity index, ratio of IC50 for human A431 cells to MIC>99 for antimycobacterial activity against Mycobacterium kansasii 6509/96 after 21 days. Conditions: read-out: Selectivity Index. In kind it is toxicity.
A short description of series [6]: Selectivity index, ratio of IC50 for human A431 cells to MIC>99 for antimycobacterial activity against XDR Mycobacterium tuberculosis Praha 131 after 21 days. In kind it is toxicity. The following applies: read-out: Selectivity Index.
The nature of series [7]: Selectivity index, ratio of IC50 for human A431 cells to MIC>99 for antimycobacterial activity against Mycobacterium kansasii CNCTC My 235/80 after 21 days. The series is classed as toxicity. Conditions: read-out: Selectivity Index.
Series [8] in a line: Selectivity index, ratio of IC50 for human A431 cells to MIC>99 for antimycobacterial activity against Mycobacterium avium CNCTC My 330/88 after 21 days. The series is classed as toxicity. Conditions: read-out: Selectivity Index.
A short description of series [9]: Selectivity index, ratio of IC50 for human A431 cells to MIC>99 for antimycobacterial activity against Mycobacterium kansasii CNCTC My 235/80 after 7 days. Conditions: read-out: Selectivity Index. In kind it is toxicity.
A short description of series [10]: Selectivity index, ratio of IC50 for human A431 cells to MIC>99 for antimycobacterial activity against Mycobacterium avium CNCTC My 330/88 after 14 days. The series is classed as toxicity. The following applies: read-out: Selectivity Index.
Series [11] in a line: Selectivity index, ratio of IC50 for human A431 cells to MIC>99 for antimycobacterial activity against Mycobacterium kansasii 6509/96 after 14 days. In kind it is toxicity. Conditions: read-out: Selectivity Index.
The nature of series [12]: Selectivity index, ratio of IC50 for human HepG2 cells to MIC>99 for antimycobacterial activity against Mycobacterium avium CNCTC My 330/88 after 14 days. In kind it is toxicity. Conditions: read-out: Selectivity Index.
The nature of series [13]: Selectivity index, ratio of IC50 for human A431 cells to MIC>99 for antimycobacterial activity against Mycobacterium kansasii 6509/96 after 7 days. In kind it is toxicity. Conditions: read-out: Selectivity Index.
Series [14] in a line: Selectivity index, ratio of IC50 for human HepG2 cells to MIC>99 for antimycobacterial activity against Mycobacterium kansasii 6509/96 after 14 days. The series is classed as toxicity. The following applies: read-out: Selectivity Index.
The nature of series [15]: Selectivity index, ratio of IC50 for human HepG2 cells to MIC>99 for antimycobacterial activity against Mycobacterium kansasii 6509/96 after 7 days. The series is classed as toxicity. The following applies: read-out: Selectivity Index.
Series [16] is described as follows: Selectivity index, ratio of IC50 for human A431 cells to MIC>99 for antimycobacterial activity against Mycobacterium kansasii CNCTC My 235/80 after 14 days. The series is classed as toxicity. The following applies: read-out: Selectivity Index.
The nature of series [17]: Selectivity index, ratio of IC50 for human HepG2 cells to MIC>99 for antimycobacterial activity against Mycobacterium tuberculosis H37Rv CNCTC My 331/88 after 21 days. The series is classed as toxicity. Conditions: read-out: Selectivity Index. Summed up:
(§2)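 SI from HepG2 IC50 and M. tuberculosis MIC. HepG2 cells: DMEM + 10% FBS + 1 mM pyruvate, 10,000/well, 48 h treatment, 0.1% DMSO and 10% SDS controls, MTS absorbance at 490 nm.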

Series [18] is described as follows: Selectivity index, ratio of IC50 for human HepG2 cells to MIC>99 for antimycobacterial activity against Mycobacterium tuberculosis H37Rv CNCTC My 331/88 after 14 days. In kind it is toxicity. Conditions: read-out: Selectivity Index. Summed up: as §2
The nature of series [19]: Selectivity index, ratio of IC50 for human HepG2 cells to MIC>99 for antimycobacterial activity against Mycobacterium avium CNCTC My 330/88 after 21 days. The following applies: read-out: Selectivity Index. The series is classed as toxicity.
A short description of series [20]: Selectivity index, ratio of IC50 for human HepG2 cells to MIC>99 for antimycobacterial activity against XDR Mycobacterium tuberculosis Praha 131 after 21 days. The series is classed as toxicity. The following applies: read-out: Selectivity Index. Summed up: as §2
The nature of series [21]: Selectivity index, ratio of IC50 for human A431 cells to MIC>99 for antimycobacterial activity against Mycobacterium tuberculosis H37Rv CNCTC My 331/88 after 14 days. The series is classed as toxicity. The following applies: read-out: Selectivity Index.
Series [22] in a line: Selectivity index, ratio of IC50 for human HepG2 cells to MIC>99 for antimycobacterial activity against Mycobacterium kansasii 6509/96 after 21 days. In kind it is toxicity. The following applies: read-out: Selectivity Index.

For the compound `O=[N+]([O-])c1cc(-c2nnc(SCc3ccccc3)n2Cc2ccccc2)cc([N+](=O)[O-])c1`, the Activity entry in series [1] and in series [2] was “Non-Toxic” in each case.

`O=[N+]([O-])c1cc(-c2nnc(SCc3ccccc3)n2Cc2ccccc2)cc(C(F)(F)F)c1`: the selectivity ratio at 168 h in series [3], in [9], in series [13] and in series [15] was > 100 throughout. Also, the selectivity ratio at 336 h in series [4], in series [10], in series [11], in series [12], in series [14] and in [16] was > 100 each time. Also, the selectivity ratio at 336 h in [18] and in series [21] was > 100 throughout. The selectivity ratio at 504 h in series [5], in series [6], in [7], in series [8], in series [17] and in series [19] was > 100 each time. Further, the selectivity ratio at 504 h in series [20] and in [22] was > 100 throughout.

The record behind these values is ChEMBL document CHEMBL4373711, “Development of 3,5-Dinitrophenyl-Containing 1,2,4-Triazoles and Their Trifluoromethyl Analogues as Highly Efficient Antitubercular Agents Inhibiting Decaprenylphosphoryl-β-d-ribofuranose 2'-Oxidase” (J Med Chem, 2019).
